This note sets out measurements from ChEMBL document CHEMBL4041550, “Structure-Activity Relationship Study of QL47: A Broad-Spectrum Antiviral Agent” (ACS Med Chem Lett, 2017).

Active and inactive are the calls of the source. The rule behind the calls is not given here.

The subject of data set [1] is dengue virus type 2. Description: Antiviral activity against Dengue virus serotype 2 strain New Guinea C infected in HuH7 cells at < 10 uM measured at 24 hrs post infection by focus forming assay. In kind it is functional, cell-based. The note with it: Thailand/NGS-C/1944. A digest of the protocol: (§1)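 Huh7 cells infected with DENV2, then treated with compound; screened at 2 and 10 μM. Infectious virus secreted into supernatant at 24 h post-infection/treatment titrated by focus-forming assay; expressed as log-fold change relative to DMSO. IC90 (1-log10 drop in infectious progeny) from concentration range by non-linear regression; mean ± SD of experimental duplicates, n ≥ 2 repeats.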

The nature of data set [2]: Half life in mouse hepatic microsomes at 1 uM in presence of NADPH by LC-MS/MS method. The format is ADME, Microsome. The note with it: liver microsomes. A digest of the protocol: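 Compound incubated with mouse liver microsomes; half-life (T1/2, min) of the compound reported as a measure of metabolic stability.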
A short description of data set [3]: Cytotoxicity against human HuH7 cells measured after 24 hrs by CellTiter-Glo luminescent cell viability assay. In kind it is cell-based, Huh-7. The method, boiled down:
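DENV2-infected Huh7 cells treated across a concentration range; cell viability read 24 h later. CC50 (50% cytotoxicity) derived by non-linear regression; mean ± SD of experimental duplicates, n ≥ 2 repeats.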

The subject of data set [4] is Enterovirus C. Description: Antiviral activity against Polio virus Chat infected in Vero cells at 4 uM measured at 12 hrs post infection by crystal violet staining based plaque formation assay. The format is functional, cell-based. A digest of the protocol:
(§2)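 Vero cells infected with poliovirus or VSV, then treated with 4 μM compound for 12 h (poliovirus) or 6 h (VSV). Infectious virus released to supernatants quantified by plaque-forming assay, plotted relative to DMSO-treated samples. Mean ± SD of experimental duplicates, n ≥ 2 repeats.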

The subject of data set [5] is dengue virus type 2. In words: Antiviral activity against Dengue virus serotype 2 strain New Guinea C infected in HuH7 cells measured at 24 hrs post infection by focus forming assay. The format is functional. Conditions: Thailand/NGS-C/1944, Huh-7, 24 h. A digest of the protocol: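 Huh7 cells infected with DENV2, then treated with a range of compound concentrations. Viral yield measured 24 h later by titration of infectious particles in supernatants; in parallel, cell viability measured. IC90 (1-log10 reduction in infectious progeny) and CC50 derived by non-linear regression. Mean ± SD of experimental duplicates, n ≥ 2 repeats.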

Data set [6] relates to Kunjin virus. Description: Antiviral activity against West Nile virus Kunjin infected in HuH7 cells at 2 uM measured at 24 hrs post infection by crystal violet staining based plaque formation assay. In kind it is functional, cell-based. The method, boiled down:
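Huh7 cells infected with West Nile virus, then treated with 2 μM for 24 h. Infectious virus released to supernatants quantified by plaque assay and plotted relative to DMSO-treated samples; mean ± SD of experimental duplicates, n ≥ 2 repeats.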

Data set [7] relates to dengue virus type 2. Description: Antiviral activity against Dengue virus serotype 2 replicon harboring GVD mutant infected in HuH7 cells assessed as reduction in viral RNA translation at 10 uM measured at 6 hrs post infection by luciferase reporter gene assay relative to control. Details: scale not given: the % may be the effect or the level left. The format is functional. A digest of the protocol:
(§3)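 Huh7 cells transfected with in vitro-transcribed nonreplicative DENV2(GVD) reporter replicon RNA, then treated immediately with compound at 2 or 10 μM. Intracellular firefly luciferase activity read 6 h post-transfection as a measure of RNA translation and expressed relative to DMSO-treated samples. Mean ± SD of experimental duplicates, n = 3 repeats.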

For data set [8], the system named is Vero. In words: Antiviral activity against Respiratory syncytial virus A2 infected in Vero cells at 2.5 uM pretreated for 7 days followed by viral infection by crystal violet staining based plaque formation assay. The format is functional, cell-based. Conditions: Human respiratory syncytial virus A2.
The test system of data set [9] is dengue virus type 2. Description: Antiviral activity against Dengue virus serotype 2 strain New Guinea C infected in HuH7 cells assessed as reduction in log-fold change by measuring focus forming unit at 10 uM measured at 24 hrs post infection by focus forming assay relative to control. In kind it is functional, Thailand/NGS-C/1944. A digest of the protocol: (§4)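 DENV2-infected Huh7 cells treated with compound at 2 or 10 μM. Infectious virus secreted into culture supernatants at 24 h post-infection/treatment was titred by focus-forming assay. Result expressed as log-fold change relative to DMSO treatment.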

The test system of data set [10] is Vesicular stomatitis Indiana virus. Description: Antiviral activity against Vesicular stomatitis virus Indiana infected in Vero cells at 4 uM measured at 6 hrs post infection by crystal violet staining based plaque formation assay. In kind it is functional, cell-based. The method, boiled down:
as §2

Data set [11] has as its system dengue virus type 2. In words: Antiviral activity against Dengue virus serotype 2 replicon harboring GVD mutant infected in HuH7 cells assessed as reduction in viral RNA translation at 2 uM measured at 6 hrs post infection by luciferase reporter gene assay relative to control. In kind it is functional. Details: scale not given: the % may be the effect or the level left. The method, boiled down: as §3

Data set [12] has as its system dengue virus type 2. Description: Antiviral activity against Dengue virus serotype 2 strain New Guinea C infected in HuH7 cells assessed as reduction in log-fold change by measuring focus forming unit at 2 uM measured at 24 hrs post infection by focus forming assay relative to control. In kind it is functional, Thailand/NGS-C/1944. The method, boiled down:
as §4

Data set [13] deals with dengue virus type 2. In words: Antiviral activity against Dengue virus serotype 2 strain New Guinea C infected in HuH7 cells at […] to 10 uM measured at 24 hrs post infection by focus forming assay. In kind it is functional, cell-based. The note with it: Thailand/NGS-C/1944. A digest of the protocol: as §1

Regarding `CCC(=O)N1CCc2ccc(-n3c(=O)ccc4cnc5ccc(-c6cnn(C)c6)cc5c43)cc21`, the outcome in data set [1] was inactive.
With `C=CC(=O)N1CCc2ccc(-n3c(=O)ccc4cnc5ccc(-c6cnn(C)c6)cc5c43)cc21`, in [2], the half-life at 1 µM is 1.2 min. The compound also displayed a CC50 at 24 h in data set [3] of 67 to 68 µM. Moreover, the outcome in [4], in data set [6], in data set [8] and in data set [10] was Active. The concentration for an effect of 90% (IC90) in data set [5] stood at 0.343 µM. Also, the Activity in [7] was 98%; in [9] it was 4 log10FFU/ml; in data set [11] it was 94%; in [12], 4 log10FFU/ml.
`Cc1c(NC(=O)c2ccc(C(C)(C)C)cc2)cccc1-c1cn(C)c(=O)c(Nc2ccc(C(=O)N3CCOCC3)cc2)n1`: the result in [13] was inactive.
Same read-out and setting: then `C=CC(=O)N1CCC[C@@H](n2nc(-c3ccc(Oc4ccccc4)cc3)c3c(N)ncnc32)C1`, with “inactive”; and `C=CC(=O)Nc1cc(-n2c(=O)ccc3cnc4ccc(-c5ccc(NS(C)(=O)=O)cc5)cc4c32)ccc1C`, with “inactive”.
For the compound `C=CC(=O)Nc1cc(-n2c(=O)ccc3cnc4ccc(N5CCN(c6ccccc6)CC5)cc4c32)ccc1C`, the half-life at 1 µM in data set [2] is 5 min. In data set [3], the CC50 at 24 h came out at 44 µM. Moreover, the Activity was 2% in data set [7], 0 log10FFU/ml in data set [9], 0% in data set [11] and 0.1 log10FFU/ml in data set [12].
As for `C=CC(=O)N1CCc2ccc(-n3c(=O)n(C)c4cnc5ccc(-c6cnn(C)c6)cc5c43)cc21`, the half-life at 1 µM in [2] amounted to 2 min. This compound had a CC50 at 24 h in [3] of 79 µM. The Activity in [7] is 99%; in data set [9], 4 log10FFU/ml; in data set [11] it was 94%; in [12] it was 2.5 log10FFU/ml.
